Assay results published in ChEMBL document CHEMBL1221300, “Synthesis and biochemical evaluation of a range of (4-substituted phenyl)sulfonate derivatives of 4-hydroxybenzyl imidazole-based compounds as potent inhibitors of 17alpha-hydroxylase/17,20-lyase (P45017alpha) derived from rat testicular microsomes” (Bioorg Med Chem Lett, 2010).

What was measured:
[1] = molecular target: T1, Steroid 17-alpha-hydroxylase/17,20 lyase (Rattus norvegicus, UniProt P11715); assay: Inhibition of 17,20-lyase activity of rat testicular microsomal P450-17alpha
T1 sequence (P11715 whole entry): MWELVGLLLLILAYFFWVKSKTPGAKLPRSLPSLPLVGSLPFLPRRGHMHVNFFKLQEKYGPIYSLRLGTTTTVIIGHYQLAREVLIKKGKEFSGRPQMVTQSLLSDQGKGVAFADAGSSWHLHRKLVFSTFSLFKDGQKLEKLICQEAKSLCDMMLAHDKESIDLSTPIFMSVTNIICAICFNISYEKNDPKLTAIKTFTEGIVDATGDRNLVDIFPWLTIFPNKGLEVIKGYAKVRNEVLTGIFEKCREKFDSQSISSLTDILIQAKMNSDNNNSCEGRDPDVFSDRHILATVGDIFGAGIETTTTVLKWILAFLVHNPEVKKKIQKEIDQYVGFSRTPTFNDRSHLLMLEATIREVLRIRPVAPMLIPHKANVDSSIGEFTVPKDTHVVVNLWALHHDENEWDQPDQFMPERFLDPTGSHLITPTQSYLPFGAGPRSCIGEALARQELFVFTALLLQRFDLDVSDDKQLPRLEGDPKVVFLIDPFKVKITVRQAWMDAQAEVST
In short: (§1)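 Rat testicular microsomal enzyme incubated with radiolabelled substrate. The radiolabelled substrate was separated from the incubation mixture and identified by thin layer chromatography. Both the 17α-hydroxylase and the 17,20-lyase components were assessed this way.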

[2] = molecular target: T1, Steroid 17-alpha-hydroxylase/17,20 lyase; assay: Inhibition of 17-alpha-hydroxylase activity of rat testicular microsomal P450-17alpha; in short: as §1

Structure (SMILES) | IC50 [1] [nM] | IC50 [2] [nM]
O=S(=O)(Oc1ccc(Cn2ccnc2)cc1)c1ccc(F)cc1 | 14 | 200
O=S(=O)(Oc1ccc(Cn2ccnc2)cc1)c1ccc(-c2ccccc2)cc1 | 10 | 100
Cc1ccc(S(=O)(=O)Oc2ccc(Cn3ccnc3)cc2)cc1 | 30 | 40
CCc1ccc(S(=O)(=O)Oc2ccc(Cn3ccnc3)cc2)cc1 | 20 | 110
Oc1ccc(Cn2ccnc2)cc1 | 1470 | 2500
CCCc1ccc(S(=O)(=O)Oc2ccc(Cn3ccnc3)cc2)cc1 | 30 | 1210
O=S(=O)(Oc1ccc(Cn2ccnc2)cc1)c1ccc(C(F)(F)F)cc1 | 34 | 1040
CC(=O)N1CCN(c2ccc(OCC3COC(Cn4ccnc4)(c4ccc(Cl)cc4Cl)O3)cc2)CC1 (centres undefined) [KETOCONAZOLE] | 206 | 2660
Ic1ccc(Cn2ccnc2)cc1 | 164 | 730
c1ccc(Cn2ccnc2)cc1 [BENZYLIMIDAZOLE] | > 3000 | > 3000
CCCCc1ccc(S(=O)(=O)Oc2ccc(Cn3ccnc3)cc2)cc1 | 40 | 70
CCCCCc1ccc(S(=O)(=O)Oc2ccc(Cn3ccnc3)cc2)cc1 | 160 | 130
